From ChEMBL document CHEMBL5046221, “Identification of Pyrimidine-Based Lead Compounds for Understudied Kinases Implicated in Driving Neurodegeneration” (J Med Chem, 2022)

Legend:
[1] = target: T1, Macrophage colony-stimulating factor 1 receptor (Homo sapiens, UniProt P07333); test: Inhibition of recombinant human FMS (538 to end residues) using KKKSPGEYVNIEFG as substrate measured after 40 mins in presence of [gamma33P]ATP by radiometric scintillation counting method
In short: (§1)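 Eurofins radiometric kinase assay run at ATP equal to Km for each kinase. 9-point dose–response in duplicate gives the IC50.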

[2] = target: T2, Serine/threonine-protein kinase 17A (Homo sapiens, UniProt Q9UEE5); test: Displacement of tracer K9 from NLuc fused DRAK1 (unknown origin) expressed in HEK293 cells by NanoBRET assay; format: cell-based
T2 sequence (Q9UEE5 whole entry): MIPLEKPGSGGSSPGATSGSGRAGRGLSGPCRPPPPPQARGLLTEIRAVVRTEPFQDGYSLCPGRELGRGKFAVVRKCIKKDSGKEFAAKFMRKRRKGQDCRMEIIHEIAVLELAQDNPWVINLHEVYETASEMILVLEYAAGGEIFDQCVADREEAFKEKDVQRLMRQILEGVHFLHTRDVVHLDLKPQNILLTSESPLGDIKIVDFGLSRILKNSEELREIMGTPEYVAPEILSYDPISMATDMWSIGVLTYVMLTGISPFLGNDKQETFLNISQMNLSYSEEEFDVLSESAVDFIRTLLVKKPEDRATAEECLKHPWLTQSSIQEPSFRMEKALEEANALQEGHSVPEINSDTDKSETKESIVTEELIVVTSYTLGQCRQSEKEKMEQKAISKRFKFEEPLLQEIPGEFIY

[3] = target: MAP/microtubule affinity-regulating kinase 3 (Homo sapiens, UniProt P27448); test: Displacement of tracer K9 from NLuc fused MARK3 (unknown origin) expressed in HEK293 cells by NanoBRET assay; format: cell-based
[4] = target: T3, MAP/microtubule affinity-regulating kinase 4 (Homo sapiens, UniProt Q96L34); test: Displacement of tracer K5 from NLuc fused MARK4 (unknown origin) expressed in HEK293 cells by NanoBRET assay; format: cell-based
T3 sequence (Q96L34 whole entry): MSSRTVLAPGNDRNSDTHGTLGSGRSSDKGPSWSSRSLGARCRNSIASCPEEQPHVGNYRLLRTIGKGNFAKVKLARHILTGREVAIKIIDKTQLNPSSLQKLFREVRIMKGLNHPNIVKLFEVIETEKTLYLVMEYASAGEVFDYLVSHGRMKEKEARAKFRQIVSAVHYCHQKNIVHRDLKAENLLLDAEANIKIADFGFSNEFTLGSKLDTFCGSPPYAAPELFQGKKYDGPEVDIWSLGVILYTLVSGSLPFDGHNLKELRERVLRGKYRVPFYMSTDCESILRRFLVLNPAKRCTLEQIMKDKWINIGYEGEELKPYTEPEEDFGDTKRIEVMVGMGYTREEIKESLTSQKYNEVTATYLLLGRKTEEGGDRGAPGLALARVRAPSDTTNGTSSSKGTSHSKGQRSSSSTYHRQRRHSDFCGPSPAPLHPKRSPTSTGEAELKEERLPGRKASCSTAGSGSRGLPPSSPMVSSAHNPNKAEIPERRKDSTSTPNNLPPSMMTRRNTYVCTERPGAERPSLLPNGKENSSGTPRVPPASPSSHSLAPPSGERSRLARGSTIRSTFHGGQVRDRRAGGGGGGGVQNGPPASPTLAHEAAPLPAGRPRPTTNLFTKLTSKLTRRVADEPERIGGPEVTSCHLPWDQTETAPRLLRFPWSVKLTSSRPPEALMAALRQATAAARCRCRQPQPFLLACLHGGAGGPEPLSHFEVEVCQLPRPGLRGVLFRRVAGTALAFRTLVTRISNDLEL

[5] = target: T4, Serine/threonine-protein kinase TBK1 (Homo sapiens, UniProt Q9UHD2); test: Displacement of tracer K5 from NLuc fused TBK1 (unknown origin) expressed in HEK293 cells by NanoBRET assay; format: cell-based
T4 sequence (Q9UHD2 whole entry): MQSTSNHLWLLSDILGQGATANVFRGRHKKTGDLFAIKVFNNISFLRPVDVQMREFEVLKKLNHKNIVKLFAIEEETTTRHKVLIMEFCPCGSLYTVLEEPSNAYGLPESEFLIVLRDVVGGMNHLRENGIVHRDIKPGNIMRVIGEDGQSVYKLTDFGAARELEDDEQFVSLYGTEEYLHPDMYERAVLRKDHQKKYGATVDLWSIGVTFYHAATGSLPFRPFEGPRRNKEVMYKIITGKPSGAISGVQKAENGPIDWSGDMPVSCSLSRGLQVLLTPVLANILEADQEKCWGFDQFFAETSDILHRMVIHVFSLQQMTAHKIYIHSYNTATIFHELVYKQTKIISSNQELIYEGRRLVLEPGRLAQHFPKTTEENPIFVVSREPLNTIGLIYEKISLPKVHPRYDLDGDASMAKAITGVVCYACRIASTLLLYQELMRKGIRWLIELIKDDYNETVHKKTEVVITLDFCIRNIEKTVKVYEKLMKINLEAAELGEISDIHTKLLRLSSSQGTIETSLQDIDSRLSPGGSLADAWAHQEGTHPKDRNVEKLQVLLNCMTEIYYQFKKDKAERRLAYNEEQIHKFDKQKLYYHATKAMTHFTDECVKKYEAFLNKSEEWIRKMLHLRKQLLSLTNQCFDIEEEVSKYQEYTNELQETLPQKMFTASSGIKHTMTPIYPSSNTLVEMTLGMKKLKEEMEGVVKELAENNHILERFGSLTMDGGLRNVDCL
In short: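 HEK293 cells grown in DMEM with 10% FBS at 37 °C, 5% CO2. NanoBRET assay run in dose–response per manufacturer's protocol with tracer K-5 at 0.5 μM. SEM calculated for assays run more than once.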

[6] = target: T5, Non-receptor tyrosine-protein kinase TYK2 (Homo sapiens, UniProt P29597); test: Inhibition of human TYK2 (875 to end residues) using GGMEDIYFEFMGGKKK as substrate measured after 40 mins in presence of [gamma33P]ATP by radiometric scintillation counting method
In short: (§2)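 Eurofins radiometric enzymatic assay with ATP at Km for each kinase. IC50 was derived from a 9-point dose–response curve run in duplicate.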

[7] = Inhibition of human TTBK1 (1 to 479 residues) using Casein as substrate measured after 40 mins in presence of [gamma33P]ATP by scintillation counting method; in short: as §1
[8] = target: Receptor tyrosine-protein kinase erbB-2 (Homo sapiens, UniProt P04626); test: Inhibition of recombinant human ERBB2 (676 to 1255 residues) using poly(Glu:Tyr) as substrate incubated for 40 mins in presence of [gamma-33P-ATP] by radiometric scintillation assay; in short: as §2
[9] = target: T1, Macrophage colony-stimulating factor 1 receptor; test: Inhibition of NanoLuc-fused CSF1R (unknown origin) expressed in HEK293 cells incubated for 2 hrs by NanoBRET assay; format: cell-based
[10] = target: T5, Non-receptor tyrosine-protein kinase TYK2; test: Inhibition of NanoLuc-fused TYK2 (unknown origin) expressed in HEK293 cells incubated for 2 hrs by NanoBRET assay; format: cell-based
In short: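 Cellular NanoBRET target-engagement assays were run by Carna Biosciences to the manufacturer's protocol. Dose–response was in singlicate, with compounds tested at concentrations up to 10 μM.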

[11] = Kinetic solubility of compound in PBS at pH 7.4 incubated for 24 hrs by chemiluminscent nitrogen detection method; format: physicochemical; conditions: buffer, pH 7.4, 24 h
In short: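 Filtrates were quantified by total chemiluminescent nitrogen determination against a calibration curve, with correction for background nitrogen from DMSO and medium.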

[12] = Effective permeability in PBS at 7.4 incubated for 5 hrs by PAMPA analysis; format: ADME; conditions: pH 7.4, 5 h
In short: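 PAMPA: DMSO stocks were diluted in PBS pH 7.4 and placed in the donor compartment, with PBS pH 7.4 in the acceptor, for 5 h. Both compartments were quantified by CLND against a calibration curve, with background nitrogen correction. Effective permeability was calculated from donor and acceptor concentrations using measured rather than assumed solubility.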

[13] = target: Tyrosine-protein kinase JAK2 (Homo sapiens) (UniProt O60674); test: Inhibition of recombinant human JAK2 (808 to end residues) using KTFCGTPEYLAPEVRREPRILSEEEQEMFRDFDYIADWC as substrate at 1 uM incubated for 40 mins in presence of [gamma-33P-ATP] by radiometric scintillation assay relative to control
In short: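 Eurofins radiometric kinase assay with ATP at Km for each kinase. Compound was tested at a single 1 μM concentration in duplicate, and the result is reported as percent of control.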

[14] = target: T6, Inhibitor of nuclear factor kappa-B kinase subunit epsilon (Homo sapiens, UniProt Q14164); test: Inhibition of full length recombinant human IKKepsilon using casein as substrate incubated for 40 mins in presence of [gamma-33P-ATP] by radiometric scintillation assay; in short: as §1
T6 sequence (Q14164 whole entry): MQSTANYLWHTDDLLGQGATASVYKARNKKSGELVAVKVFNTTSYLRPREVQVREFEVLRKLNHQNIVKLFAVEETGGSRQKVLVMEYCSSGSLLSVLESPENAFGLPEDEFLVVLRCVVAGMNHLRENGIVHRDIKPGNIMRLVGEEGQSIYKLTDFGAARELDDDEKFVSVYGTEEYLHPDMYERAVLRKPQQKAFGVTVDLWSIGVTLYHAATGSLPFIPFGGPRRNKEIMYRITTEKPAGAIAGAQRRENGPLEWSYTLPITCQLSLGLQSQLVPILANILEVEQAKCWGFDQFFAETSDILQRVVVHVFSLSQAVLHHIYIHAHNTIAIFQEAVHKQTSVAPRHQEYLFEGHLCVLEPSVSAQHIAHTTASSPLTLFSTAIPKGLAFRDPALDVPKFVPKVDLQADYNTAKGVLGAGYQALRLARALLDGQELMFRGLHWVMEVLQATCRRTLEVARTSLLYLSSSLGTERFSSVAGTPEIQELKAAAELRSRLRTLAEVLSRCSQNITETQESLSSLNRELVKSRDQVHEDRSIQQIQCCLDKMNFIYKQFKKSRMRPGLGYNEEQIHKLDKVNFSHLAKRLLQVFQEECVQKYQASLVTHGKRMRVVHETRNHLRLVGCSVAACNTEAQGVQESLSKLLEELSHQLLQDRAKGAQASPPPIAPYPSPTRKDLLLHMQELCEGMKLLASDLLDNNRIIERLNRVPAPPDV

[15] = target: MAP kinase-interacting serine/threonine-protein kinase 2 (Homo sapiens, UniProt Q9HBH9); test: Inhibition of full length recombinant human MKNK2 using myelin basic protein as substrate incubated for 40 mins in presence of [gamma-33P-ATP] by radiometric scintillation assay; in short: as §1
[16] = target: Death-associated protein kinase 3 (Homo sapiens, UniProt O43293); test: Inhibition of recombinant human ZIPK (1 to 290 residues) using KKLNRTLSFAEPG as substrate measured after 40 mins in presence of [gamma33P]ATP by radiometric scintillation counting method; in short: as §2
Chain of Death-associated protein kinase 3 (O43293 whole entry, the tested form may be a part): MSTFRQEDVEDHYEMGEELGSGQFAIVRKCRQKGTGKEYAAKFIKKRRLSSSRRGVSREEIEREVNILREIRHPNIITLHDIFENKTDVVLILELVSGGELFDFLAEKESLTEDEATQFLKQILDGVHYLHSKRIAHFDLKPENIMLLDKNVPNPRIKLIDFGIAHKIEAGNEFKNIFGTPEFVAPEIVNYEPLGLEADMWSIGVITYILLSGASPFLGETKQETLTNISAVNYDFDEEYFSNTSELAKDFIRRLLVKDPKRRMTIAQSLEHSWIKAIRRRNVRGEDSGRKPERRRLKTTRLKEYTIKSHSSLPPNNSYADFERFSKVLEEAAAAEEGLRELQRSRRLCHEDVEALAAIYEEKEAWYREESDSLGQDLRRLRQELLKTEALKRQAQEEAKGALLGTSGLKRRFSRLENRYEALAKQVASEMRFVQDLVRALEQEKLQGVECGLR

T1 sequence (P07333 whole entry): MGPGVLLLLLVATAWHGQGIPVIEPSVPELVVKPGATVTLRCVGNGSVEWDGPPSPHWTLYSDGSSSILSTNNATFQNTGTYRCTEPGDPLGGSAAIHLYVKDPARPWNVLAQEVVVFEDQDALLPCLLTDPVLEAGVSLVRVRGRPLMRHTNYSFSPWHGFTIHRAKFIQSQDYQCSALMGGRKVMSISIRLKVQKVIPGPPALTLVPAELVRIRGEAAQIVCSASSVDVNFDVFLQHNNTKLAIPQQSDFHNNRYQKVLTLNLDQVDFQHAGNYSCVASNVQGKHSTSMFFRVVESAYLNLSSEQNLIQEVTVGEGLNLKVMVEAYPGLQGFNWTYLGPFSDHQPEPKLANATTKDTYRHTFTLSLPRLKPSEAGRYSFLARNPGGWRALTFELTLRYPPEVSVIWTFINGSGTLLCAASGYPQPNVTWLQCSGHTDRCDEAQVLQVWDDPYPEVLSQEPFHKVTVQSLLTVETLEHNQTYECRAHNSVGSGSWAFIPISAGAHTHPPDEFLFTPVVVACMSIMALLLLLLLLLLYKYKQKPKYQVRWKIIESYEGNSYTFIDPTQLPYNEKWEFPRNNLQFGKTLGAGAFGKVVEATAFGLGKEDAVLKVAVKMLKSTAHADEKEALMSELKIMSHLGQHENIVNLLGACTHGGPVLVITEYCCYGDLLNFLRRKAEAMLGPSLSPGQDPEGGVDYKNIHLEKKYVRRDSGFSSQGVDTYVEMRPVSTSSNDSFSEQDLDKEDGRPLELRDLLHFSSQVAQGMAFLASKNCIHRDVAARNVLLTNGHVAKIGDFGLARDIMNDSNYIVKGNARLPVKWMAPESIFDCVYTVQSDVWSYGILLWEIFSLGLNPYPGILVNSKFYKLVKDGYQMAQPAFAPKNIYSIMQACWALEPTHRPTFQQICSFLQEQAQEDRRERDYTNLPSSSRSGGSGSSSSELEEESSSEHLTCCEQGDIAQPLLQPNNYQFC
Chain of MAP/microtubule affinity-regulating kinase 3 (P27448 whole entry, the tested form may be a part): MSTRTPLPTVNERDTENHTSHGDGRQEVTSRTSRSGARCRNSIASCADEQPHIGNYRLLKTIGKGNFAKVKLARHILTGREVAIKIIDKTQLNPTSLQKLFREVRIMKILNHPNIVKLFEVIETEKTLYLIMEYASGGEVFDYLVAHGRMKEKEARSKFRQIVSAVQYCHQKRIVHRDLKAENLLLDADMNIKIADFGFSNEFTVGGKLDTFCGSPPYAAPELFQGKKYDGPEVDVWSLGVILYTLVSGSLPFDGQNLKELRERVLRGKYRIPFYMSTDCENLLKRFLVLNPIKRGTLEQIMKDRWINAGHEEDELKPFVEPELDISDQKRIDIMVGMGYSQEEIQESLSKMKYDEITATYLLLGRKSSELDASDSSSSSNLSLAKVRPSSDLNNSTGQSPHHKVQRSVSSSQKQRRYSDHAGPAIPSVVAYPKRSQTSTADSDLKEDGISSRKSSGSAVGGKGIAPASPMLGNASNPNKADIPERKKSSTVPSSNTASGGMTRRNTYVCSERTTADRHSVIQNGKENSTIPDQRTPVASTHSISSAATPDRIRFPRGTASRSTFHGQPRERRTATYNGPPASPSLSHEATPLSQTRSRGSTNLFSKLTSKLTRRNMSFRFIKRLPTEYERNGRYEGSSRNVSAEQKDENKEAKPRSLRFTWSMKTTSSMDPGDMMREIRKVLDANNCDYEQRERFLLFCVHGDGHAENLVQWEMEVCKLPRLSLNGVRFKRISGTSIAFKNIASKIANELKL
T5 sequence (P29597 whole entry): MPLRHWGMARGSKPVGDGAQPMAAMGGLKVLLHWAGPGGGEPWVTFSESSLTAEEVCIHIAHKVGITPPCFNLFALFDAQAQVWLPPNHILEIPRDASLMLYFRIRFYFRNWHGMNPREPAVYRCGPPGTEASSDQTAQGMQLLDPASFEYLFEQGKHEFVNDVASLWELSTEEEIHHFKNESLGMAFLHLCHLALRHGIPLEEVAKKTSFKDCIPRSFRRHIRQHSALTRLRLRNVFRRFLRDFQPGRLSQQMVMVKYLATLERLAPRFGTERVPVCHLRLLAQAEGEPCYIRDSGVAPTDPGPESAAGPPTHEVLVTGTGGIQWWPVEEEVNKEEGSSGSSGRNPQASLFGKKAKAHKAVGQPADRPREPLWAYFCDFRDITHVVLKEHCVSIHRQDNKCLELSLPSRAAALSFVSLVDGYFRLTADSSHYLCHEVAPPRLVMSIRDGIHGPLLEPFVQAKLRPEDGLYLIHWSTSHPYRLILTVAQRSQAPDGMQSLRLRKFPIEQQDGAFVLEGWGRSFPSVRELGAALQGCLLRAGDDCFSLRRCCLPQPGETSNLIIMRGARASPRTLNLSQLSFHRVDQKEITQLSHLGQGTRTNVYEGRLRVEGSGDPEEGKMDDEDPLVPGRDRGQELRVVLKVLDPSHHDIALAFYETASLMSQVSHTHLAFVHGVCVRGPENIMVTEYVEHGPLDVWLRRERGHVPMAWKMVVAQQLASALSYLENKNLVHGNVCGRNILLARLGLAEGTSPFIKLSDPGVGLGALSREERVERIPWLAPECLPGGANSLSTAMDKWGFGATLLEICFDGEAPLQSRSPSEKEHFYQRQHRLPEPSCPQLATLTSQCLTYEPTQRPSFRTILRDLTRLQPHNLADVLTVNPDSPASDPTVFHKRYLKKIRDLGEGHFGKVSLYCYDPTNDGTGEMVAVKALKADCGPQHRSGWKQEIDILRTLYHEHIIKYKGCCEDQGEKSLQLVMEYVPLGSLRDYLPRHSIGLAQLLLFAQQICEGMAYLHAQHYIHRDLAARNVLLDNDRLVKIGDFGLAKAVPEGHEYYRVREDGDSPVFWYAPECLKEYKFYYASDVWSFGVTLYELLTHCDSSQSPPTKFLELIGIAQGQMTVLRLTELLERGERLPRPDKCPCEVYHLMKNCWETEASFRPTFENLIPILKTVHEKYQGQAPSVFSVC
Chain of Receptor tyrosine-protein kinase erbB-2 (P04626 whole entry, the tested form may be a part): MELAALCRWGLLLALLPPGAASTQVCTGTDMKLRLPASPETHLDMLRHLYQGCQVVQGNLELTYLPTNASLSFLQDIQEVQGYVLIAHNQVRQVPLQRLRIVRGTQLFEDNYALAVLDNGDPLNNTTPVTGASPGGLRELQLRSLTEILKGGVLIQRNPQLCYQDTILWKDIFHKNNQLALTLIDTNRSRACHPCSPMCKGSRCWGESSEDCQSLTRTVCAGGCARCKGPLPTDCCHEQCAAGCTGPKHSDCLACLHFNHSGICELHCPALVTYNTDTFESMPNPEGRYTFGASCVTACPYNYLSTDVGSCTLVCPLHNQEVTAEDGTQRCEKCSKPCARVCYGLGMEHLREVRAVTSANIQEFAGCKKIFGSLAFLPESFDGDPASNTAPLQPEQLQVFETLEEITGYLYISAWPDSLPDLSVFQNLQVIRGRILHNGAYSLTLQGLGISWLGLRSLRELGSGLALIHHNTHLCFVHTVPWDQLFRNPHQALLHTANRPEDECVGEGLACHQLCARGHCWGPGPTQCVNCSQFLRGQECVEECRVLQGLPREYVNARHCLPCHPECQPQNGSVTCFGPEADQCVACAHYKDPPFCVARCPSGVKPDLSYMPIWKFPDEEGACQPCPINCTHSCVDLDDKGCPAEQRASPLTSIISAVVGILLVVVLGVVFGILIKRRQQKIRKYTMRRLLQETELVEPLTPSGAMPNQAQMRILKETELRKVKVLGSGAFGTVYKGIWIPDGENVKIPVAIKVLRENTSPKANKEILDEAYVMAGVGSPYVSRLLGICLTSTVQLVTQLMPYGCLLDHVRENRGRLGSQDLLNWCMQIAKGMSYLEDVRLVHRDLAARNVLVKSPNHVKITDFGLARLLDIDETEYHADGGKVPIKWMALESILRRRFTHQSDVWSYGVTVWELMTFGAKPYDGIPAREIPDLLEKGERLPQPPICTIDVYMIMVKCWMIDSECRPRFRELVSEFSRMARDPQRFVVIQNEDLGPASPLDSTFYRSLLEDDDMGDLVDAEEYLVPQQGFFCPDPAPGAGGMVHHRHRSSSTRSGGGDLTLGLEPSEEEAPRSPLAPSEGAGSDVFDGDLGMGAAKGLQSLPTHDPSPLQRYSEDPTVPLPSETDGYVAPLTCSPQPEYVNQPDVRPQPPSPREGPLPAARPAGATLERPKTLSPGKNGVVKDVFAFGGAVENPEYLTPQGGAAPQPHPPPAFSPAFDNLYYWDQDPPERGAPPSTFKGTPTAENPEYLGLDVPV
Chain of MAP kinase-interacting serine/threonine-protein kinase 2 (Q9HBH9 whole entry, the tested form may be a part): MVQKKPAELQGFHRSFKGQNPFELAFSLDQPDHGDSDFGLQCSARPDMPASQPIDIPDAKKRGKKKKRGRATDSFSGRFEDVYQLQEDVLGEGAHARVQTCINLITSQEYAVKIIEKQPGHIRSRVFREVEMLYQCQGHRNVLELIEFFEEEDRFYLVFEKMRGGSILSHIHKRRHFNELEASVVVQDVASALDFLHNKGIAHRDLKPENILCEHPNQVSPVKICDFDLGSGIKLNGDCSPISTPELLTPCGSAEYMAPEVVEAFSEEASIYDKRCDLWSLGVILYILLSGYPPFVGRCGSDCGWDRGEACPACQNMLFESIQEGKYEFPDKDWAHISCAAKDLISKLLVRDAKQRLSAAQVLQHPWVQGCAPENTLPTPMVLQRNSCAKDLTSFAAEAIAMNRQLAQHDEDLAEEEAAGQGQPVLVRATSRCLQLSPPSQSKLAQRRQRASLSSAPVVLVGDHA

Row | SMILES | IC50 [1] | IC50 [2] | IC50 [3] | IC50 [4] | IC50 [5] | IC50 [6] | IC50 [7] | IC50 [8] | IC50 [9] | IC50 [10] | Kinetic solubility [11] | Peff [12] | % control [13] | IC50 [14] | IC50 [15] | IC50 [16] | Kinetic_solubility [11] | Peff ([12]; BLD = below limit of detection)
1 | NS(=O)(=O)c1ccc(CNc2ccnc(Nc3cccc(CN4CCOCC4)c3)n2)cc1 | 91 nM | > 10 µM | > 10 µM | > 10 µM | > 10000 nM | 276 nM | 2740 nM | > 10 µM | 5.06 µM | > 10 µM | 176 µM | 4.56 10^-7 cm/s | 54% |  |  |  |  | 
2 | Cc1nn(CC(F)(F)F)cc1Nc1ncc(Br)c(NCc2ccc(S(N)(=O)=O)cc2)n1 |  | > 10 µM | > 10 µM | > 10 µM | 339 nM |  | 37 nM |  | > 10 µM |  |  |  |  | 552 nM | 1370 nM | > 10 µM | 176.9 µM | Bld
